Active and inactive are the calls of the source.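 The calls were made as follows, unless noted: active = Her2 level under about 52% in both replicate screens, with viability over 70% of control (limit read from the data); inconclusive = Her2 under the limit in one screen only, or viability under 70%; inactive = Her2 level above the set limit.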
Legend:
[1] = Her2 expression decrease, cell viability multiplex – SKBR3 breast tumor cells, AlphaScreen, ATP viability, primary screen (AID 461); settings: SKBR3 Her2 protein level, 18-24 h, measured here: SKBR3 viability, ATP luminescence, at 10 µM;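 as to Her2 level: lower value means less Her2 protein in the cells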;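 as to viability: percent of carrier control wells set as 100% viability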
[2] = molecular target: Receptor tyrosine-protein kinase erbB-2 (Homo sapiens) (UniProt P04626); assay: as above; settings: 18-24 h, at 10 µM, stronger effect = lower value
Sequence of Receptor tyrosine-protein kinase erbB-2 (Homo sapiens) (P04626 whole entry, looked up): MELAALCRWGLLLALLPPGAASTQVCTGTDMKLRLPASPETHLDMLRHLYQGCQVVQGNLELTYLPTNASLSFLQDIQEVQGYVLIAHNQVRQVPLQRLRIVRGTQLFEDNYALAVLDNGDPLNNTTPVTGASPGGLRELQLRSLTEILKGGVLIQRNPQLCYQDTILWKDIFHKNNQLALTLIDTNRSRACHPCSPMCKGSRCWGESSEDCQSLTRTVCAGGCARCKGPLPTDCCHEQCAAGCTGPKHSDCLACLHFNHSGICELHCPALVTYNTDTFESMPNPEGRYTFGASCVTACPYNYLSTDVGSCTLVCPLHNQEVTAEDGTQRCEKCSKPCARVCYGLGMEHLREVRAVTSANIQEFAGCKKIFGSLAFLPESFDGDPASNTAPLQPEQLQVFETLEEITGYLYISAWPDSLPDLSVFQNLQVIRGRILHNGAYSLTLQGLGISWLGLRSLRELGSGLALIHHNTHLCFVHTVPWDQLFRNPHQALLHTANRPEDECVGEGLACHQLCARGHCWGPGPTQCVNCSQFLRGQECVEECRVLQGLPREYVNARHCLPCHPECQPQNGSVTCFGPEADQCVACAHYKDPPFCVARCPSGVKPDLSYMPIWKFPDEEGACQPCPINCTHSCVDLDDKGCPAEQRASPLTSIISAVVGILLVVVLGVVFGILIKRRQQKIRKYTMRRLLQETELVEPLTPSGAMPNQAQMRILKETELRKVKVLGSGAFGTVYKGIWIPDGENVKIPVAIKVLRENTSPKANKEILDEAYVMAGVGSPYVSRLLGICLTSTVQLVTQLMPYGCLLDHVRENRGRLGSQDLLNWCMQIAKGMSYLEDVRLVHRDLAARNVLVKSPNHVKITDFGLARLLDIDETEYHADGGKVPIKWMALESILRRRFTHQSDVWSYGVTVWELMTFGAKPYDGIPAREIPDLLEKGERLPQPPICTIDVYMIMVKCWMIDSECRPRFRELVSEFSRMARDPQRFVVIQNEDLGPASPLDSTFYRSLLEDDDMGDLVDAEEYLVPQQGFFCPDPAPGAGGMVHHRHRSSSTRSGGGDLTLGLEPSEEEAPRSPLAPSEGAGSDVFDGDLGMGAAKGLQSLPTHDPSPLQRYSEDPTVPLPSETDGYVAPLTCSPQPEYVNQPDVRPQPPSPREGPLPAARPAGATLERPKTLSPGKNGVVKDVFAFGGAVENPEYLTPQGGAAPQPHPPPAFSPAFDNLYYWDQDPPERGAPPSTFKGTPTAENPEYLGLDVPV

[3] = reduced viability of SK-BR-3 breast cancer cells – cell-based, 24 h, human, pilot screen (AID 572;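 active = viability at or below 10% of carrier control in both of two separate runs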;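 also: compound exposure lasted between 18 and 24 h rather than exactly 24 h; 100% = carrier-treated control wells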); settings: SK-BR-3 viability, CellTiter-Glo luminescence, at 10 µM, stronger effect = lower value
[4] = HUVEC growth inhibition – cell-based, human, primary screen (AID 575;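 active = viability at or below 30% in both replicate assays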;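 also: 100% = median of untreated cell wells with 0.1% DMSO on each plate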); settings: HUVEC proliferation, CellTiter-Glo luminescence, 72 h; at 10 µM; stronger effect = lower value
In short: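 Test system: primary human umbilical vein endothelial cells. Quantity: 1250 cells/well. Compound: single 10 µM dose, 0.1% DMSO, from 5x medium stock. Timing: 72 h treatment at 37 °C. Detection: ATP-based CellTiter-Glo luminescent read. Benchmarks: vehicle and MePR control wells. Format: 384-well plates coated with collagen.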

[5] = H69AR cell proliferation blockers – human, duplicate replicates, primary screen (AID 580;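 active = viability at or under a set limit in both replicates, limit being median viability minus 3 SD, cut at about 48% in these data, passing the limit was not always enough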;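 also: 100% = mean luminescence of untreated wells and 0% = no signal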); settings: H69AR lung tumor cells viability, ATP luminescence, 72 h; at 10 µM; stronger effect = lower value
[6] = MRP1 drug-resistance reversers in H69AR cells – cell-based, doxorubicin co-treatment, pilot screen (AID 601;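 active = viability loss from added drug above about 55%, and viability with drug at most 40%, in both replicates, limit read from the data, passing the limit was not always enough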); settings: CellTiter-Glo, 72 h, at 10 µM; for differential viability (reversal): stronger effect = higher value
[7] = yeast transport mutant growth inhibition pilot in 384-well plates, post-Golgi transport modulator project (AID 636; in the data active = inhibition above about 31%); settings: absorbance 615 nm, about 18 h, stronger effect = higher value
[8] = growth suppression of yeast trafficking mutant, preliminary HTS, modulators of trafficking downstream of Golgi apparatus project, 1536-format plate, OD 615 nm (AID 637; in the data active = inhibition above about 30%); settings: yeast transport mutant growth, absorbance 615 nm, 18 h; stronger effect = higher value
[9] = H69AR cells + 2 uM doxorubicin, measured here: viability with 2 uM doxorubicin, stronger effect = lower value
[10] = H69AR cells, compound alone cytotoxicity

Structure (SMILES)	viability [1] [%]	Her2 level [2]	viability [3]	viability [4]	viability [5]	differential viability (reversal) ([6]; H69AR cells + 2 uM doxorubicin)	viability [6, 9] [%]	viability [6, 10] [%]	inhibition [7]	inhibition [8]
O=C(OCc1ccccc1F)c1ccc2c(c1)OCCO2	122	86% (inactive)	122% (inactive)	103% (inactive)	92% (inactive)	9.29% (inactive)	82.7	92	-5.47% (inactive)	-5.08% (inactive)
COC(=O)c1sc(N2C(=O)C(O)=C(C(=O)c3ccc(C)o3)C2c2ccc(F)cc2)nc1C (stereo not given)	95	81.5% (inactive)	95% (inactive)	113% (inactive)	135% (inactive)	61.4% (inactive)	73.8	135	-1.08% (inactive)	-1.48% (inactive)
COc1ccc(OC)c(C2C(C#N)=C(N)Oc3cc(C)[nH]c(=O)c32)c1 (stereo not given)	92	84.5% (inactive)	92% (inactive)	83.8% (inactive)	99.5% (inactive)	0.505% (inactive)	99	99.5	-3.87% (inactive)	0.49% (inactive)
CN1CC[n+]2cnc3ccccc3c21	100	92% (inactive)	100% (inactive)	108% (inactive)	97.3% (inactive)	8.2% (inactive)	89.1	97.3	-2.24% (inactive)	6.23% (inactive)
O=C(Nc1ccc(O)cc1)C1CCCN1S(=O)(=O)c1ccc(F)cc1 (stereo not given)	97.5	92% (inactive)	97.5% (inactive)	91.6% (inactive)	97.3% (inactive)	2.53% (inactive)	94.7	97.3	-1.47% (inactive)	1.64% (inactive)
CCCc1nnc(SCC(=O)N2CCOCC2)n1Cc1ccco1	126	87.5% (inactive)	126% (inactive)	109% (inactive)	96.9% (inactive)	15.3% (inactive)	81.6	96.9	-4.67% (inactive)	-6.39% (inactive)
NC(=O)CSc1nnc(-c2cc3ccccc3o2)n1Cc1ccccc1	92.5	81.5% (inactive)	92.5% (inactive)	104% (inactive)	90.3% (inactive)	-1.59% (inactive)	91.8	90.3	-6.05% (inactive)	0.67% (inactive)
CSc1nc(N2CCOCC2)c2ccccc2n1	110	100% (inactive)	110% (inactive)	93.7% (inactive)	94.6% (inactive)	7.67% (inactive)	87	94.6	-2.27% (inactive)	-7.87% (inactive)
COC(=O)c1cc(O)c(OCc2ccccc2)c(O)c1	88	98% (inactive)	88% (inactive)	114% (inactive)	94.3% (inactive)	18% (inactive)	76.3	94.3	2.63% (inactive)	-7.09% (inactive)
CCN1CCN(c2ncnc3c2oc2nc(C)c4c(c23)CC(C)(C)OC4)CC1	91.5	122% (inactive)	91.5% (inactive)	98.3% (inactive)	97% (inactive)	-1.16% (inactive)	98.1	97	-0.78% (inactive)	-3.17% (inactive)
Cc1onc(-c2c(Cl)cccc2Cl)c1C(=O)N1CCc2ccccc21	97	91.5% (inactive)	97% (inactive)	68.1% (inactive)	61.6% (inactive)	-24.3% (inactive)	85.9	61.6	-0.93% (inactive)	2.74% (inactive)
COc1ccccc1NC(=O)CSc1nnc(-c2ccncc2)n1CC1CCCO1 (stereo not given)	97	91% (inactive)	97% (inactive)	103% (inactive)	96.7% (inactive)	6.53% (inactive)	90.1	96.7	-5.33% (inactive)	-3.81% (inactive)
CCOc1ccc(C(=O)N(CN2CCCC2=O)c2ccc(C)cc2)cc1	125	114% (inactive)	125% (inactive)	116% (inactive)	95.1% (inactive)	7.87% (inactive)	87.2	95.1	-6% (inactive)	1.94% (inactive)
COC(=O)c1nn(-c2ccc(-c3ccccc3)cc2)cc1O	94	97% (inactive)	94% (inactive)	92.6% (inactive)	89.2% (inactive)	4.12% (inactive)	85.1	89.2	-4.27% (inactive)	-8.06% (inactive)
O=C(OCCCN1CCCC1)C1(c2ccccc2)CCCC1	82.5	117% (inactive)	82.5% (inactive)	121% (inactive)	88.6% (inactive)	6.39% (inactive)	82.2	88.6	-2.84% (inactive)	-13.3% (inactive)
CCn1c(=O)cc(SCC(=O)NCCN2CCN(Cc3ccccc3)CC2)c2ccccc21	89	89.5% (inactive)	89% (inactive)	80.5% (inactive)	84.4% (inactive)	7.1% (inactive)	77.3	84.4	-4.47% (inactive)	-3.09% (inactive)
